Assay results reported in ChEMBL document CHEMBL5108039, “Piperazine tethered bergenin heterocyclic hybrids: design, synthesis, anticancer activity, and molecular docking studies” (RSC Med Chem, 2022).

Legend:
HCT-15 = assay: Cytotoxicity against human HCT-15 cells assessed as cell growth inhibition; assay type: functional, cell-based
Method in brief: (§1)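 Compounds were dissolved in sterile DMSO as 10 mg ml−1 stocks and tested for in vitro growth inhibition of human cancer cell lines. Doxorubicin was the standard drug and DMSO (0.01%) the vehicle control. IC50 values are reported as means.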

CAL-27 [1] = assay: Cytotoxicity against human CAL-27 cells assessed as cell growth inhibition; assay type: functional, cell-based; method in brief: as §1
SCC-9 [2] = assay: Cytotoxicity against human SCC-9 cells assessed as cell growth inhibition; assay type: functional, cell-based; method in brief: as §1
A549 = assay: Cytotoxicity against human A549 cells assessed as cell growth inhibition; assay type: functional, cell-based
Method in brief: (§2)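 Compounds were dissolved in sterile DMSO as 10 mg ml−1 stocks and tested in vitro for cytotoxicity in a cell-line panel, with DMSO (0.01%) as vehicle control and doxorubicin as standard. Mean IC50 values were reported, and the normal lung epithelial cells were tested up to 100 μM.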

MCF7 = assay: Cytotoxicity against human MCF7 cells assessed as cell growth inhibition; assay type: functional, cell-based; method in brief: as §1
[3] = Cytotoxicity against human BEAS-2B cells assessed as cell growth inhibition; assay type: toxicity, cell-based; method in brief: as §2
CAL-27 [4] = assay: Cell cycle arrest in human CAL-27 cells assessed as accumulation at G0/G1 phase at 10 uM incubated for 24 hrs by flow cytometry (reference value: 77.6 %); assay type: functional
CAL-27 [5] = assay: Cell cycle arrest in human CAL-27 cells assessed as accumulation at G0/G1 phase at 34 uM incubated for 24 hrs by flow cytometry (reference value: 77.6 %); assay type: functional
CAL-27 [6] = assay: Cell cycle arrest in human CAL-27 cells assessed as accumulation at S phase at 10 uM incubated for 24 hrs by flow cytometry (reference value: 3.6 %); assay type: functional
CAL-27 [7] = assay: Cell cycle arrest in human CAL-27 cells assessed as accumulation at S phase at 34 uM incubated for 24 hrs by flow cytometry (reference value: 3.6 %); assay type: functional
CAL-27 [8] = assay: Cell cycle arrest in human CAL-27 cells assessed as accumulation at G2/M phase at 10 uM incubated for 24 hrs by flow cytometry (reference value: 11.9 %); assay type: functional
CAL-27 [9] = assay: Cell cycle arrest in human CAL-27 cells assessed as accumulation at G2/M phase at 34 uM incubated for 24 hrs by flow cytometry (reference value: 11.9 %); assay type: functional
SCC-9 [10] = assay: Cell cycle arrest in human SCC-9 cells assessed as accumulation at G0/G1 phase at 17 uM incubated for 24 hrs by flow cytometry (reference value: 70.8 %); assay type: functional
SCC-9 [11] = assay: Cell cycle arrest in human SCC-9 cells assessed as accumulation at G0/G1 phase at 34 uM incubated for 24 hrs by flow cytometry (reference value: 70.8 %); assay type: functional
SCC-9 [12] = assay: Cell cycle arrest in human SCC-9 cells assessed as accumulation at S phase at 17 uM incubated for 24 hrs by flow cytometry (reference value: 14.4 %); assay type: functional
SCC-9 [13] = assay: Cell cycle arrest in human SCC-9 cells assessed as accumulation at S phase at 34 uM incubated for 24 hrs by flow cytometry (reference value: 14.4 %); assay type: functional
SCC-9 [14] = assay: Cell cycle arrest in human SCC-9 cells assessed as accumulation at G2/M phase at 17 uM incubated for 24 hrs by flow cytometry (reference value: 14.2 %); assay type: functional
SCC-9 [15] = assay: Cell cycle arrest in human SCC-9 cells assessed as accumulation at G2/M phase at 34 uM incubated for 24 hrs by flow cytometry (reference value: 14.2 %); assay type: functional
CAL-27 [16] = assay: Induction of apoptosis in human CAL-27 cells assessed as live cells at 10 uM incubated for 24 hrs by Annexin V-FITC/PI staining based flow cytometric analysis (reference value: 99.8 %); assay type: functional
Method in brief: (§3)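 CAL27 cells were treated with vehicle, doxorubicin or test compounds at 10–63 μM, and apoptosis was assessed by annexin V–FITC/PI staining with flow cytometry. Cells were scored as live, early apoptotic, late apoptotic or necrotic. The vehicle was DMSO (0.01%).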

CAL-27 [17] = assay: Induction of apoptosis in human CAL-27 cells assessed as early apoptotic cells at 10 uM incubated for 24 hrs by Annexin V-FITC/PI staining based flow cytometric analysis (reference value: 0.1 %); assay type: functional; method in brief: as §3
CAL-27 [18] = assay: Induction of apoptosis in human CAL-27 cells assessed as late apoptotic cells at 10 uM incubated for 24 hrs by Annexin V-FITC/PI staining based flow cytometric analysis (reference value: 0.1 %); assay type: functional; method in brief: as §3
CAL-27 [19] = assay: Induction of apoptosis in human CAL-27 cells assessed as necrotic cells at 10 uM incubated for 24 hrs by Annexin V-FITC/PI staining based flow cytometric analysis (reference value: 0.0 %); assay type: functional; method in brief: as §3
CAL-27 [20] = assay: Induction of apoptosis in human CAL-27 cells assessed as live cells at 34 uM incubated for 24 hrs by Annexin V-FITC/PI staining based flow cytometric analysis (reference value: 99.8 %); assay type: functional; method in brief: as §3
CAL-27 [21] = assay: Induction of apoptosis in human CAL-27 cells assessed as early apoptotic cells at 34 uM incubated for 24 hrs by Annexin V-FITC/PI staining based flow cytometric analysis (reference value: 0.1 %); assay type: functional; method in brief: as §3
CAL-27 [22] = assay: Induction of apoptosis in human CAL-27 cells assessed as late apoptotic cells at 34 uM incubated for 24 hrs by Annexin V-FITC/PI staining based flow cytometric analysis (reference value: 0.1 %); assay type: functional; method in brief: as §3
CAL-27 [23] = assay: Induction of apoptosis in human CAL-27 cells assessed as necrotic cells at 34 uM incubated for 24 hrs by Annexin V-FITC/PI staining based flow cytometric analysis (reference value: 0.0 %); assay type: functional
SCC-9 [24] = assay: Induction of apoptosis in human SCC-9 cells assessed as live cells at 17 uM incubated for 24 hrs by Annexin V-FITC/PI staining based flow cytometric analysis (reference value: 95.7 %); assay type: functional
SCC-9 [25] = assay: Induction of apoptosis in human SCC-9 cells assessed as early apoptotic cells at 17 uM incubated for 24 hrs by Annexin V-FITC/PI staining based flow cytometric analysis (reference value: 2.8 %); assay type: functional
SCC-9 [26] = assay: Induction of apoptosis in human SCC-9 cells assessed as late apoptotic cells at 17 uM incubated for 24 hrs by Annexin V-FITC/PI staining based flow cytometric analysis (reference value: 1.4 %); assay type: functional
SCC-9 [27] = assay: Induction of apoptosis in human SCC-9 cells assessed as necrotic cells at 17 uM incubated for 24 hrs by Annexin V-FITC/PI staining based flow cytometric analysis (reference value: 0.1 %); assay type: functional
SCC-9 [28] = assay: Induction of apoptosis in human SCC-9 cells assessed as live cells at 34 uM incubated for 24 hrs by Annexin V-FITC/PI staining based flow cytometric analysis (reference value: 95.7 %); assay type: functional
SCC-9 [29] = assay: Induction of apoptosis in human SCC-9 cells assessed as early apoptotic cells at 34 uM incubated for 24 hrs by Annexin V-FITC/PI staining based flow cytometric analysis (reference value: 2.8 %); assay type: functional
SCC-9 [30] = assay: Induction of apoptosis in human SCC-9 cells assessed as late apoptotic cells at 34 uM incubated for 24 hrs by Annexin V-FITC/PI staining based flow cytometric analysis (reference value: 1.4 %); assay type: functional
SCC-9 [31] = assay: Induction of apoptosis in human SCC-9 cells assessed as necrotic cells at 34 uM incubated for 24 hrs by Annexin V-FITC/PI staining based flow cytometric analysis (reference value: 0.1 %); assay type: functional

Structure (SMILES): COc1c(O)c(CN2CCN(CC(=O)Nc3nc(-c4ccccc4)cs3)CC2)c2c(c1O)C1O[C@H](CO)[C@@H](O)[C@H](O)C1OC2=O (some centres undefined)
- IC50 (HCT-15): 69.7 µM
- IC50 (CAL-27 [1]): 20.7 µM
- IC50 (SCC-9 [2]): 34.4 µM
- IC50 (A549): > 100 µM
- IC50 (MCF7): > 100 µM
- IC50 [3]: > 100 µM
- Activity (CAL-27 [4]): 87.4%
- Activity (CAL-27 [5]): 85.6%
- Activity (CAL-27 [6]): 2.9%
- Activity (CAL-27 [7]): 4.1%
- Activity (CAL-27 [8]): 10.6%
- Activity (CAL-27 [9]): 10.8%
- Activity (SCC-9 [10]): 71%
- Activity (SCC-9 [11]): 73.6%
- Activity (SCC-9 [12]): 16.5%
- Activity (SCC-9 [13]): 12.6%
- Activity (SCC-9 [14]): 11.8%
- Activity (SCC-9 [15]): 10.3%
- Activity (CAL-27 [16]): 94.5%
- Activity (CAL-27 [17]): 1.2%
- Activity (CAL-27 [18]): 2.2%
- Activity (CAL-27 [19]): 2%
- Activity (CAL-27 [20]): 88.7%
- Activity (CAL-27 [21]): 2.2%
- Activity (CAL-27 [22]): 4.8%
- Activity (CAL-27 [23]): 4.3%
- Activity (SCC-9 [24]): 28%
- Activity (SCC-9 [25]): 28.8%
- Activity (SCC-9 [26]): 42%
- Activity (SCC-9 [27]): 1.3%
- Activity (SCC-9 [28]): 20.2%
- Activity (SCC-9 [29]): 32.4%
- Activity (SCC-9 [30]): 45.6%
- Activity (SCC-9 [31]): 1.8%
